Assay results reported in paper PMC3431965 (The Journal of organic chemistry, 2012).
Substitutions are numbered along the chain they refer to. Where two headings read alike, the source gives them in different places.

Experiments:
[1] = tested on: β-mannosidase (Roman snail); assay: Glycosidase inhibition assay, β-mannosidase; type: biochemical; settings: 100 µM compound; substrate at Km
How it was run: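 Test compound is at 100 µM. Enzyme addition starts the reaction, which runs 4–5 min at room temperature before quenching with 0.2 M sodium borate (pH 9.8). Absorbance is read at 405 nm and given as % remaining activity.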

[2] = molecular target: β-galactosidase (Escherichia coli) (Escherichia coli, UniProt P00722); assay: biochemical; settings: for β-Gal % Ra (% remaining activity at 100 µM): 100 µM compound; for remaining activity at 100 µM: read-out: β-Gal % Ra (% remaining activity at 100 µM)
β-galactosidase (Escherichia coli), sequence (P00722 2-1024): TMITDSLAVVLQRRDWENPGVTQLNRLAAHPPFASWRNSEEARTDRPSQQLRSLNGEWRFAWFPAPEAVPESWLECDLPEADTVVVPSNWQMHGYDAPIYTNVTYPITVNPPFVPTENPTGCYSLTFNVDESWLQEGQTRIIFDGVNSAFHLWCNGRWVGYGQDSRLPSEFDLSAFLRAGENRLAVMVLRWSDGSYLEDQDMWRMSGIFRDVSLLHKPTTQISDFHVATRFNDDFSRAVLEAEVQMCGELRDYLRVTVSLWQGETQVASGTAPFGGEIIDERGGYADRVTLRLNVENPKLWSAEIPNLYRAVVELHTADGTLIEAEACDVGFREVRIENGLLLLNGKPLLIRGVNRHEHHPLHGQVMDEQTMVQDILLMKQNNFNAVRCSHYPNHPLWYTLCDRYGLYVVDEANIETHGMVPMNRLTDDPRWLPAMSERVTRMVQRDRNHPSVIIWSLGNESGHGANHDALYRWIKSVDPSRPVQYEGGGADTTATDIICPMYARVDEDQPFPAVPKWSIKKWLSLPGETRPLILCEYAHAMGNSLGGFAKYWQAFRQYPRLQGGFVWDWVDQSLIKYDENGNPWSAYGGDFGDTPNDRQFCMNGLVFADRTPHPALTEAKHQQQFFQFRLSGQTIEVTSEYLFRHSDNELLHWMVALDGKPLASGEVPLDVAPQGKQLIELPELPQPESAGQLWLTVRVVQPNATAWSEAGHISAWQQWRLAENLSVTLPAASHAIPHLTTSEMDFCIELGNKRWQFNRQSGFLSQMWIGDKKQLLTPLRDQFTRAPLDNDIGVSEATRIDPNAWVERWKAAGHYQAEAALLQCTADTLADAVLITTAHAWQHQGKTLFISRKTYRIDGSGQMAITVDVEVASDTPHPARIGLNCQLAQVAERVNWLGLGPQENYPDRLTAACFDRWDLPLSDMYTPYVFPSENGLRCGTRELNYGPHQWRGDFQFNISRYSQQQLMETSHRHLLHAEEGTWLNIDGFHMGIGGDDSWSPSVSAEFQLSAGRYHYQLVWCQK

[3] = molecular target: T1, α-mannosidase (jack bean) (Canavalia ensiformis, UniProt C0HJB3); assay: Glycosidase inhibition assay, α-mannosidase; type: biochemical; settings: for α-Man % Ra (% remaining activity at 100 µM): 100 µM compound, substrate at Km; for remaining activity at 100 µM: read-out: α-Man % Ra (% remaining activity at 100 µM)
T1 sequence (C0HJB3 1-562 limits assumed): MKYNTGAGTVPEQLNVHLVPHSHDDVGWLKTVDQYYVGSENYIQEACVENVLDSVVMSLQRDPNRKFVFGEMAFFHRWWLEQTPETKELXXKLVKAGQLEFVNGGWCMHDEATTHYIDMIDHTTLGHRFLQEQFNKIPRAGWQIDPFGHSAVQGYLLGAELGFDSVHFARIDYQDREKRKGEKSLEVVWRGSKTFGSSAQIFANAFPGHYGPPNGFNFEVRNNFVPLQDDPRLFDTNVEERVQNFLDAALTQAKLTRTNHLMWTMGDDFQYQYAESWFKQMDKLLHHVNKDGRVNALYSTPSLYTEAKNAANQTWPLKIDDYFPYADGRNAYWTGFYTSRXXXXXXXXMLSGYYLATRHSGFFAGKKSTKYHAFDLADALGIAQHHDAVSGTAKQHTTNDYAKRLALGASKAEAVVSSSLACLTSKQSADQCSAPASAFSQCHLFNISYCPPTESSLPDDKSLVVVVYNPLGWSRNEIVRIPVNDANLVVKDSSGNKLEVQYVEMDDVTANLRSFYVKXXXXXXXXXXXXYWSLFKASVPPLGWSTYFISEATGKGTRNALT
T1 sequence (C0HJB3 563-981 partner limits assumed): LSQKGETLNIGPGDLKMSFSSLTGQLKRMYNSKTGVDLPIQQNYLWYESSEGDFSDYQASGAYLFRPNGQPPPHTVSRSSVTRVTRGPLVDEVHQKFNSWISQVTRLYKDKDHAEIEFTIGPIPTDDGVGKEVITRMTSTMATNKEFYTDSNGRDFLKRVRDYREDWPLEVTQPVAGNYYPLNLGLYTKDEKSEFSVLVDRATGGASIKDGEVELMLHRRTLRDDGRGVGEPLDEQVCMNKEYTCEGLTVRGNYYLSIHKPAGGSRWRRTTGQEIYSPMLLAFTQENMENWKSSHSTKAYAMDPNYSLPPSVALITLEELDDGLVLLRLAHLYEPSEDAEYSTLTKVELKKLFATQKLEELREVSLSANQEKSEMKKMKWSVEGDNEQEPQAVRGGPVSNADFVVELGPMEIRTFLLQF
How it was run: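 Enzyme starts the reaction with test compound at 100 µM. After 4–5 min at room temperature, 0.2 M sodium borate (pH 9.8) quenches it. Absorbance is read at 405 nm and reported as % remaining activity.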

[4] = tested on: α-glucosidase (Saccharomyces cerevisiae); assay: Glycosidase inhibition assay, α-glucosidase; type: biochemical; settings: substrate at Km; for α-Glc % Ra (% remaining activity at 100 µM): 100 µM compound
[5] = molecular target: T2, ceramide-specific glucosyltransferase (Rattus norvegicus, UniProt Q9R0E0); assay: Ceramide-specific glucosyltransferase assay, rat testicular microsomes; type: biochemical, Long Evans (LE) rat; settings: rat testicular microsomes, n.i. = no inhibition at 1000 µM concentration; for IC50: read-out: ceramide-specific glucosyltransferase IC50 (LE rat)
T2 sequence (Q9R0E0 1-394): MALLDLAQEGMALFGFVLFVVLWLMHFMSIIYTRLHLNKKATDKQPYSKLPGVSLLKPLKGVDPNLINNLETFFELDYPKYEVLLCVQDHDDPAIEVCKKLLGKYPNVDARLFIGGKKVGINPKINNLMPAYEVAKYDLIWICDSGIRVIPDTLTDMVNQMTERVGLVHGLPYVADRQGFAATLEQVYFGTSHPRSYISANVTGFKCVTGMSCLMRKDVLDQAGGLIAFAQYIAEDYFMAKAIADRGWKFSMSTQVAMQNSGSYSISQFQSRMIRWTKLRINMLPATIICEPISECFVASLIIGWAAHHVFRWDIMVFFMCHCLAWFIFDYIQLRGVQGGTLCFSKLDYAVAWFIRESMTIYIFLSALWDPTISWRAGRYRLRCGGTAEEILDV

[6] = molecular target: T3, ceramide-specific glucosyltransferase (Mus musculus, UniProt O88693); assay: Ceramide-specific glucosyltransferase assay, mouse testicular microsomes; type: biochemical, C57BL/6 mouse; settings: mouse testicular microsomes, n.i. = no inhibition at 1000 µM concentration; for IC50: read-out: ceramide-specific glucosyltransferase IC50 (C57BL/6, mouse)
T3 sequence (O88693 1-394): T2 sequence (Q9R0E0 1-394) with E96D, R164K, K249R, A377T

[7] = tested on: β-glucosidase (almond); assay: Glycosidase inhibition assay, β-glucosidase; type: biochemical; settings: substrate at Km; for β-Glc % Ra (% remaining activity at 100 µM): 100 µM compound; for IC50: read-out: β-Glc IC50
How it was run: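 Enzyme is added last; incubation is 4–5 min at room temperature, then 0.2 M sodium borate (pH 9.8) quenches. Absorbance at 405 nm gives % remaining activity at 100 µM compound. IC50 comes from non-linear fitting of relative activity versus concentration to a Hill-slope equation.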

[8] = molecular target: α-galactosidase (green coffee beans) (Coffea arabica, UniProt Q42656); assay: biochemical; settings: for α-Gal % Ra (% remaining activity at 100 µM): 100 µM compound, substrate at Km; for remaining activity at 100 µM: read-out: α-Gal % Ra (% remaining activity at 100 µM)
α-galactosidase (green coffee beans), sequence (Q42656 16-378): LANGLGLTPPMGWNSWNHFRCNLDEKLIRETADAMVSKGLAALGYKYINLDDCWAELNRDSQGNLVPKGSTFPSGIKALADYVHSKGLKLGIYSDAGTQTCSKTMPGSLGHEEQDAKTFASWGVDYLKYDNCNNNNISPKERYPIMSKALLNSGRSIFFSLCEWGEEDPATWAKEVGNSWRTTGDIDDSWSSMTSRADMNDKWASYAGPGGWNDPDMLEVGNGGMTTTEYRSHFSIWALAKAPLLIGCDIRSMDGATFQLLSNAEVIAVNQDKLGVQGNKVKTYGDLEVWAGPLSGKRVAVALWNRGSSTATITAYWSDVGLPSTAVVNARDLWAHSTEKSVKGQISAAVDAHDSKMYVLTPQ

[9] = molecular target: T4, testicular β-glucosidase 2 (Rattus norvegicus, UniProt Q5M868); assay: Testicular glucosidase assay; type: biochemical, Long Evans (LE) rat
T4 sequence (Q5M868 1-912): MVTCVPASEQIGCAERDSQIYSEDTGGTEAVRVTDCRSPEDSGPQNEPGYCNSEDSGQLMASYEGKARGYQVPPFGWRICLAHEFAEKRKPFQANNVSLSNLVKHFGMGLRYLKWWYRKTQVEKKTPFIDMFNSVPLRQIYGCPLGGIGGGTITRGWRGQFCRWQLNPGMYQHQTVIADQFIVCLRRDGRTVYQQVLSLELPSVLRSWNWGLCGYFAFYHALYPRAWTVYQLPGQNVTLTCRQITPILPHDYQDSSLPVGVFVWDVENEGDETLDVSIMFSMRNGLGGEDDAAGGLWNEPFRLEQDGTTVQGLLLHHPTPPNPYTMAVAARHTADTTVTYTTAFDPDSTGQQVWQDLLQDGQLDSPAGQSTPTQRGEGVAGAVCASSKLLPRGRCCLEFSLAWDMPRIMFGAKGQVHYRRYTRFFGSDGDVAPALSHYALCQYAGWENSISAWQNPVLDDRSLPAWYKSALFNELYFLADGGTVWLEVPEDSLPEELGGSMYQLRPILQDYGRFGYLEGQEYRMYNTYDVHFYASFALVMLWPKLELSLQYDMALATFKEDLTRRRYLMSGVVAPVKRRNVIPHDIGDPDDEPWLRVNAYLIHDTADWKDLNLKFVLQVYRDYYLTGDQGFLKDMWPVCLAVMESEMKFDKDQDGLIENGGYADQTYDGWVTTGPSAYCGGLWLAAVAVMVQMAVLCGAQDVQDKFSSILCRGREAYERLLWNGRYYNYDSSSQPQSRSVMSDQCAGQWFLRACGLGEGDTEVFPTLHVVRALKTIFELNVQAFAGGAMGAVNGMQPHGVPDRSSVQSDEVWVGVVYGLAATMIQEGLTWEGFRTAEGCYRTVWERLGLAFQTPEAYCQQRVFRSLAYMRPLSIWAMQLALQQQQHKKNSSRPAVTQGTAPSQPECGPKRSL

Q: `CCCCN1[C@H](CO)[C@@H](O)[C@@H]1CO` [Compound 24, ((2R,3s,4S)-1-Butyl-3-hydroxyazetidine-2,4-diyl)dimethanol] was tested. Which “β-Man % Ra (% remaining activity at 100 µM)” value [1] did it give?
A: 113%

Q: And the “β-Gal % Ra (% remaining activity at 100 µM)” value ([2]; substrate at Km)?
A: 109%

Q: And the “α-Man % Ra (% remaining activity at 100 µM)” value [3]?
A: 99%

Q: And the “α-Glc % Ra (% remaining activity at 100 µM)” value [4]?
A: 65%

Q: And the IC50 [5]?
A: > 300 µM

Q: What about the IC50 [6] of the same compound?
A: > 300 µM

Q: And the “β-Glc % Ra (% remaining activity at 100 µM)” value [7]?
A: 101%

Q: And the “α-Gal % Ra (% remaining activity at 100 µM)” value [8]?
A: 106%

Q: Which results are given for `CCCCCCCCCN1C/C=C\[C@@H](O)[C@H](O)[C@@H](O)C1` [Compound 4, (3S,4S,5R,Z)-1-Nonyl-1,2,3,4,5,8-hexahydroazocine-3,4,5-triol]?
A: β-Man % Ra (% remaining activity at 100 µM) [1]: 99%; remaining activity at 100 µM [2]: 90%; remaining activity at 100 µM [3]: 100%; α-Glc % Ra (% remaining activity at 100 µM) [4]: 90%; ceramide-specific glucosyltransferase IC50 (LE rat) [5]: n.i.; ceramide-specific glucosyltransferase IC50 (C57BL/6, mouse) [6]: n.i.; β-Glc % Ra (% remaining activity at 100 µM) [7]: 44%; IC50 [9]: 904 µM; remaining activity at 100 µM [8]: 100%

Q: What does the source list for `CCCCN1C[C@H](O)[C@@H](O)[C@@H](O)[C@H]1CO` [NB-DGJ, N-butyldeoxygalactonojirimycin, reference compound]?
A: IC50 [2]: 6 µM; remaining activity at 100 µM [2]: 9.6%

Q: Which results are given for `CCCCCCCCCN1C[C@@H](O)[C@@H](O)[C@@H](O)[C@H](O)[C@@H](O)C1` [Compound 6, (3S,4R,5S,6R,7R)-1-Nonylazocane-3,4,5,6,7-pentaol]?
A: β-Man % Ra (% remaining activity at 100 µM) [1]: 99%; β-Gal % Ra (% remaining activity at 100 µM) ([2]; substrate at Km): 92%; α-Man % Ra (% remaining activity at 100 µM) [3]: 100%; α-Glc % Ra (% remaining activity at 100 µM) [4]: 84%; IC50 [5]: 127 µM; ceramide-specific glucosyltransferase IC50 (C57BL/6, mouse) [6]: n.i.; β-Glc % Ra (% remaining activity at 100 µM) [7]: 85%; α-Gal % Ra (% remaining activity at 100 µM) [8]: 100%

Q: With `OC[C@H]1NC[C@H](O)[C@@H](O)[C@@H]1O` [DNJ, 1-deoxynojirimycin, reference compound] as the compound, how does the “α-Glc % Ra (% remaining activity at 100 µM)” value [4] read?
A: 34%

Q: How did the “β-Glc % Ra (% remaining activity at 100 µM)” value [7] turn out when `O[C@H]1[C@H](O)[C@@H](O)CN2CC[C@H](O)[C@H]12` [Castano., castanospermine, reference compound] was run?
A: 13.5%

Q: How did the “β-Man % Ra (% remaining activity at 100 µM)” value [1] turn out when `CCCCN1C/C=C\[C@@H](O)[C@H](O)[C@@H](O)C1` [Compound 3, (3S,4S,5R,Z)-1-Butyl-1,2,3,4,5,8-hexahydroazocine-3,4,5-triol] was run?
A: 99%

Q: What about the remaining activity at 100 µM [2] of the same compound?
A: 94%

Q: What about the remaining activity at 100 µM [3] of the same compound?
A: 100%

Q: And the “α-Glc % Ra (% remaining activity at 100 µM)” value [4]?
A: 81%

Q: And the “ceramide-specific glucosyltransferase IC50 (LE rat)” value [5]?
A: n.i.

Q: And the “ceramide-specific glucosyltransferase IC50 (C57BL/6, mouse)” value [6]?
A: n.i.

Q: And the “β-Glc % Ra (% remaining activity at 100 µM)” value [7]?
A: 52%

Q: And the IC50 [7]?
A: 105 µM

Q: And the remaining activity at 100 µM [8]?
A: 100%

Q: What does the source list for `OC[C@H]1NC[C@@H](O)[C@@H](O)[C@@H]1O` [DMJ, 1-deoxymannojirimycin, reference compound]?
A: β-Man % Ra (% remaining activity at 100 µM) [1]: 77%; α-Man % Ra (% remaining activity at 100 µM) [3]: 75%

Q: How did the “β-Gal % Ra (% remaining activity at 100 µM)” value ([2]; substrate at Km) turn out when `OC[C@H]1NC[C@H](O)[C@@H](O)[C@H]1O` [DGJ, 1-deoxygalactonojirimycin, reference compound] was run?
A: 23%

Q: And the IC50 ([2]; read-out: β-Gal IC50, substrate at Km)?
A: 40 µM

Q: And the “α-Gal % Ra (% remaining activity at 100 µM)” value [8]?
A: 0.05%

Q: Which “β-Man % Ra (% remaining activity at 100 µM)” value [1] does the source give for `CCCCCCCCCN1[C@H](CO)[C@@H](O)[C@@H]1CO` [Compound 25, ((2R,3s,4S)-3-Hydroxy-1-nonylazetidine-2,4-diyl)dimethanol] here?
A: 76%

Q: And the “β-Gal % Ra (% remaining activity at 100 µM)” value ([2]; substrate at Km)?
A: 107%

Q: And the “α-Man % Ra (% remaining activity at 100 µM)” value [3]?
A: 92%

Q: What about the IC50 ([4]; read-out: α-Glc IC50) of the same compound?
A: 0.6 µM

Q: What about the IC50 [5] of the same compound?
A: 91 µM

Q: And the IC50 [6]?
A: 44 µM

Q: What about the “β-Glc % Ra (% remaining activity at 100 µM)” value [7] of the same compound?
A: 26%

Q: And the IC50 [7]?
A: 20 µM

Q: What about the “α-Gal % Ra (% remaining activity at 100 µM)” value [8] of the same compound?
A: 66%
